Laboratory results from paper PMC4409786 (Cancer discovery, 2014).
Where a name gives a salt, the structure may show the parent alone. One block for each molecule: values may come before it.

Legend:
trypsin = assay: Trypsin inhibition; type: biochemical; details: read-out: IC50 for trypsin
matriptase = target: T1, matriptase (Homo sapiens, UniProt Q9Y5Y6); assay: Matriptase protease inhibition with optimal peptide substrate; type: biochemical
T1 sequence (Q9Y5Y6 1-855): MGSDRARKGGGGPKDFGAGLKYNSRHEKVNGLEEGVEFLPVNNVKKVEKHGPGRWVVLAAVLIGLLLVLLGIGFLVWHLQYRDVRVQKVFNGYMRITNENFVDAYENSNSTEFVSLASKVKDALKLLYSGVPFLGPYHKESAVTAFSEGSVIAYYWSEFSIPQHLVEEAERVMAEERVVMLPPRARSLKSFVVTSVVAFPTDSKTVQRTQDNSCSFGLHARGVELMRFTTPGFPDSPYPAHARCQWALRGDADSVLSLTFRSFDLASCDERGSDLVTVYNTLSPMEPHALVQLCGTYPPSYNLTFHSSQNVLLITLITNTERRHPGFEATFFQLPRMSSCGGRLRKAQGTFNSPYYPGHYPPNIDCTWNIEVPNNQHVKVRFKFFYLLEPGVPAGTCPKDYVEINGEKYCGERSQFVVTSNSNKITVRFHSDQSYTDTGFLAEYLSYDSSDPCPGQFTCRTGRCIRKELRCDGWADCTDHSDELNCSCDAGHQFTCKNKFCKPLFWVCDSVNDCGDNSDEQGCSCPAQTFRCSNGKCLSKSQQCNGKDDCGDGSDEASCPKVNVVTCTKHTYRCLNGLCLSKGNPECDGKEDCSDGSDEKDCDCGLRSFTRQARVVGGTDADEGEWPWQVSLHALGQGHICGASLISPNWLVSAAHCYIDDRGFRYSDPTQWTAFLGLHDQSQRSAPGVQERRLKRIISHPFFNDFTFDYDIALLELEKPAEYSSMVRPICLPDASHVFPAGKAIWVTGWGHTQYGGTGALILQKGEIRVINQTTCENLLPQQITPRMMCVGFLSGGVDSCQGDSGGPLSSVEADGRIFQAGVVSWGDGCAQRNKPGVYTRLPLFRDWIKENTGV
Outline: (§1)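 Each enzyme is assayed with its optimal peptide substrate, and substrate concentrations are determined after 30 minutes.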

PC3 cells = assay: In vitro cell toxicity, PC3; type: cell-based; details: PC3, 48-hour, 0μM to 250μM
LNCaP cells [1] = assay: In vitro cell toxicity, LNCaP; type: cell-based; details: 48-hour, 0μM to 250μM
TRAMP mice = assay: In vivo treatment of TRAMP mice: primary tumor and spontaneous metastasis; design: species or system mouse; details: 30mg/kg intraperitoneal three times per week, p=0.04 versus vehicle
DU145^TMPRSS2 cells = assay: Matrigel invasion assay, HGF-promoted; type: cell-based; details: DU145^TMPRSS2, p<0.01
Outline: (§2)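 TMPRSS2 coding sequence is cloned and transfected into DU145 or PC3 cells, and stable lines are selected with antibiotic; vector-transfected cells are the controls. Invasion through Matrigel is measured with a commercial 96-well invasion kit, under standard culture (serum) conditions or with added HGF, alongside serum-free medium.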

HepG2 cells = assay: In vitro cell toxicity, HepG2; type: cell-based; details: HepG2, 48-hour, 0μM to 250μM
PC-3^TMPRSS2 cells = assay: Matrigel invasion assay, HGF-promoted; type: cell-based; details: PC-3^TMPRSS2, p<0.01
Outline: as §2

LNCaP cells [2] = assay: HGF-induced invasion assay; type: cell-based; details: natively express TMPRSS2, p<0.01
Outline: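 Invasion through basement-membrane matrix, measured with a commercial 96-well invasion kit. LNCaP cells are exposed to exogenous paracrine-acting HGF and compared with serum-free medium.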

thrombin = thrombin (Homo sapiens, UniProt P00734); assay: Thrombin inhibition; type: biochemical
C4-2B cells = assay: HGF-induced invasion assay; type: cell-based; details: natively express TMPRSS2, p<0.01
hepsin = hepsin (Homo sapiens, UniProt P05981); assay: Hepsin protease inhibition with optimal peptide substrate; type: biochemical
Outline: as §1

DU145 cells [3] = assay: In vitro cell toxicity, DU145; type: cell-based; details: DU145, 48-hour, 0μM to 250μM
DU145 cells [4] = assay: DU145 invasion with prostate fibroblast conditioned medium and TMPRSS2; type: cell-based
prostate bone metastasis = details: human clinical trials ref 42; cited from earlier work

Sequence of hepsin (P05981 whole entry): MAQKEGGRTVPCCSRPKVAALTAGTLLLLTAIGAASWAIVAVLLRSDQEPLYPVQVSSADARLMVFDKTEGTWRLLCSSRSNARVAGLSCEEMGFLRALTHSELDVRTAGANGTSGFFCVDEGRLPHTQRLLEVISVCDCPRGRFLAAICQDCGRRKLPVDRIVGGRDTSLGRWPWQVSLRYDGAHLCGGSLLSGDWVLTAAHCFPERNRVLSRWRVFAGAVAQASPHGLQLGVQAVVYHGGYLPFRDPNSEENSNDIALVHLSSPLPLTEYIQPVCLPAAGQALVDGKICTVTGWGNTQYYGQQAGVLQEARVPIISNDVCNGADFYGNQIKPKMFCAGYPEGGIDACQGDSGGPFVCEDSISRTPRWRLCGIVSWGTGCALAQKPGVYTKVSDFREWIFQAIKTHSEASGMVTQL

IC50 (trypsin): > 100 µM
IC50 (matriptase): 58 µM
IC50 (thrombin): > 100 µM
IC50 (hepsin): 35 µM
SMILES: CN(Cc1cc(Br)cc(Br)c1N)C1CCCCC1 [BHH, bromhexine hydrochloride]
toxicity (PC3 cells): No significant toxicity
toxicity (LNCaP cells [1]): No significant toxicity
incidence of distant metastasis to lung and liver sites (TRAMP mice): 20%
migration and invasion phenotypes promoted by HGF (DU145^TMPRSS2 cells): significantly reduced
toxicity (HepG2 cells): No significant toxicity
migration and invasion phenotypes promoted by HGF (PC-3^TMPRSS2 cells): significantly reduced
HGF-induced invasion (LNCaP cells [2]): significantly attenuated
HGF-induced invasion (C4-2B cells): significantly attenuated
toxicity (DU145 cells [3]): No significant toxicity

SMILES: Cc1[nH]c(/C=C2\C(=O)Nc3ccc(S(=O)(=O)N(C)c4cccc(Cl)c4)cc32)c(C)c1C(=O)N1CCN(C)CC1 [SU11274]
increase of cellular invasion by fibroblast conditioned medium and TMPRSS2 (DU145 cells [4]): abolished

SMILES: COc1cc2nccc(Oc3ccc(NC(=O)C4(C(=O)Nc5ccc(F)cc5)CC4)cc3)c2cc1OC [cabozantinib]
prostate bone metastasis response (prostate bone metastasis): Striking regressions
